Data from ChEMBL document CHEMBL2311491, “Development of new cyclic plasmin inhibitors with excellent potency and selectivity” (J Med Chem, 2013).
pIC50, pKi: −log10 of the molar value.

Legend:
Plasma kallikrein = Plasma kallikrein (Homo sapiens, UniProt P03952); experiment: Inhibition of human plasma kallikrein using H-D-Pro-Phe-Arg-pNA as substrate after 5 to 10 mins by micro plate reader analysis
Prothrombin = Prothrombin (Homo sapiens, UniProt P00734); experiment: Inhibition of human thrombin using CH3SO2-D-Cha-Gly-Arg-pNA as substrate after 5 to 10 mins by micro plate reader analysis
[1] = biological target: Vitamin K-dependent protein C (Homo sapiens, UniProt P04070); experiment: Inhibition of human activated protein C using H-D-Lys(Cbz)-Pro-Arg-pNA as substrate after 5 to 10 mins by micro plate reader analysis
Chain of Vitamin K-dependent protein C (P04070 43-197 limits assumed): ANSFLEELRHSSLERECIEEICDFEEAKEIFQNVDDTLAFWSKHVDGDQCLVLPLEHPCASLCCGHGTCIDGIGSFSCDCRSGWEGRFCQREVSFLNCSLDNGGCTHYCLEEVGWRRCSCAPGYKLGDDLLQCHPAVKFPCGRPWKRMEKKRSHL
Chain of Vitamin K-dependent protein C (P04070 212-461 limits assumed): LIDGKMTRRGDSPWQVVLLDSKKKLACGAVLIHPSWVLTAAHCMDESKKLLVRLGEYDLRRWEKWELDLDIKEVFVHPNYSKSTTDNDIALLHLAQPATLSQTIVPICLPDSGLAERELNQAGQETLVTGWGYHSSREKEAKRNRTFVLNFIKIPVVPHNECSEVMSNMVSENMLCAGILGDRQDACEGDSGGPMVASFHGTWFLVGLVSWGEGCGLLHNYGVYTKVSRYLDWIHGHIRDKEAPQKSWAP

Coagulation factor X = Coagulation factor X (Homo sapiens, UniProt P00742); experiment: Inhibition of human factor Xa using CH3OCO-D-Cha-Gly-Arg-pNA as substrate after 5 to 10 mins by micro plate reader analysis
Chain of Coagulation factor X (P00742 41-179 limits assumed): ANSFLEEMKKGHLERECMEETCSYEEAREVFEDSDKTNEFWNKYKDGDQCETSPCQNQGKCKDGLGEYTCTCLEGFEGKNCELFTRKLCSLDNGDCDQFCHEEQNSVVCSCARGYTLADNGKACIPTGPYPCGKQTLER
Chain of Coagulation factor X (P00742 235-488 limits assumed): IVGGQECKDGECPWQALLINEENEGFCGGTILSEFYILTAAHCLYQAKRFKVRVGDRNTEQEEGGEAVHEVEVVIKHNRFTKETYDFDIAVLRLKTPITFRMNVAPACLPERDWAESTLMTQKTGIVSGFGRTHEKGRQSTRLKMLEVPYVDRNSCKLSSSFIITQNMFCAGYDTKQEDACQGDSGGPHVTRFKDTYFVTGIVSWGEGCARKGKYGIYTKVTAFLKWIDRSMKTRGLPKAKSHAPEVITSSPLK

Plasminogen = Plasminogen (Homo sapiens, UniProt P00747); experiment: Inhibition of human plasmin protease domain using Tos-Gly-Pro-Lys-pNA as substrate by micro plate reader analysis
Chain of Plasminogen (P00747 97-580 limits assumed): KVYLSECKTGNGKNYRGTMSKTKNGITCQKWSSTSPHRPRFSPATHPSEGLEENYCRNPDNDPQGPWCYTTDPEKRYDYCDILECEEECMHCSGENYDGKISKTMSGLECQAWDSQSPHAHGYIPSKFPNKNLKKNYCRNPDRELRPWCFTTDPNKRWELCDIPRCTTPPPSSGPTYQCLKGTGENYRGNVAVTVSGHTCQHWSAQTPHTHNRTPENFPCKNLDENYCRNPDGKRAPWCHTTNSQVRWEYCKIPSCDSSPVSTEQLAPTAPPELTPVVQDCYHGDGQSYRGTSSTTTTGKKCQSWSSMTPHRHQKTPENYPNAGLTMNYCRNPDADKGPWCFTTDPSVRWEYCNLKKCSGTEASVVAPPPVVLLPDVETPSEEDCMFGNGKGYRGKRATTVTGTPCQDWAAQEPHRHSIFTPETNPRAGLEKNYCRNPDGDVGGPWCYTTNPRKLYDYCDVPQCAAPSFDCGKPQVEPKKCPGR
Chain of Plasminogen (P00747 581-810 limits assumed): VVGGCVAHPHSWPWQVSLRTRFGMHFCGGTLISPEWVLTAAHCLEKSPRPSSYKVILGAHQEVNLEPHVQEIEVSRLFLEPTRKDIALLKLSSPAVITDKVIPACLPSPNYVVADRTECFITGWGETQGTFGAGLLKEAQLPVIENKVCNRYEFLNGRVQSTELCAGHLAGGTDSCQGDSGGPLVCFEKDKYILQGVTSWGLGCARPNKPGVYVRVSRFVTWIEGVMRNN

Trypsin = Trypsin (Sus scrofa, UniProt P00761); experiment: Inhibition of pig trypsin using CH3SO2-D-Cha-Gly-Arg-pNA as substrate after 5 to 10 mins by micro plate reader analysis
Chain of Trypsin (P00761 whole entry): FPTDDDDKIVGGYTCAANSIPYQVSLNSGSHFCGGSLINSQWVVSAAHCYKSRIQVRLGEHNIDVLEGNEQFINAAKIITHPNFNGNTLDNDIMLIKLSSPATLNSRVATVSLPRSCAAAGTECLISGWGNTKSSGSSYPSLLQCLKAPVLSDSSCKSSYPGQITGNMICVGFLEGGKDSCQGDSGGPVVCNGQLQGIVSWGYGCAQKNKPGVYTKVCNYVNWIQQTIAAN

[2] = biological target: Urokinase-type plasminogen activator (Homo sapiens, UniProt P00749); experiment: Inhibition of human uPA
[3] = biological target: L-type Ca channel, phenylalkylamine site (Rattus norvegicus, UniProt P22002+P27732+Q02485); experiment: Displacement of [3H](-)-desmethoxyverapamil from wistar rat Ca channel L-type phenylalkylamine receptor at 10 uM; details: probe [3H](-)-desmethoxyverapamil
In short: (§1)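 Radioligand binding to the ion channel with test compound at 10 μM. Result expressed as % binding; negative values are read as no binding. Assays run by a contract laboratory.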

[4] = biological target: Complement C1r subcomponent (Homo sapiens, UniProt P00736); experiment: Inhibition of human C1r
Plasma [5] = experiment: Anticoagulant activity in human plasma assessed as concentration required to prothrombin time; assay type: functional
In short: (§2)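 Clotting time measured in human plasma spiked with inhibitor. Value reported as EC200, the concentration that doubles the clotting time.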

[6] = biological target: Cytochrome P450 1A2 (Homo sapiens) (UniProt P05177); experiment: Inhibition of human recombinant CYP1A2 expressed in Trichoplusia ni BTI-TN-5B1-4 cells preincubated for 15 mins measured after 45 mins by spectrofluorimetry
Coagulation factor IX = Coagulation factor IX (Homo sapiens, UniProt P00740); experiment: Inhibition of human FIXa
[7] = Fraction unbound in human plasma; assay type: ADME, cell-free
Coagulation factor XII = Coagulation factor XII (Homo sapiens, UniProt P00748); experiment: Inhibition of human FXIIa
Plasma [8] = experiment: Anticoagulant activity in human plasma assessed as concentration required to thrombin time; assay type: functional; in short: as §2
Coagulation factor XI = Coagulation factor XI (Homo sapiens, UniProt P03951); experiment: Inhibition of human FXIa
Rattus norvegicus = organism: Rattus norvegicus; experiment: Displacement of [3H]batrachotoxinin from wistar rat Na channel at 10 uM
In short: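 Single-point radioligand binding screen at 10 μM test compound, run by a contract lab under its own protocol. Read-out is percent binding, where negative values mean no binding.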

Plasma [9] = experiment: Anticoagulant activity in human plasma assessed as tPA-induced fibrinolysis; assay type: functional; details: in the assay text read “Antifibrinolytic activity” for “Anticoagulant activity”
In short: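 tPA-induced fibrinolysis in human plasma. Value reported as EC200, the inhibitor concentration that doubles the clot-to-lysis time.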

[10] = biological target: Complement C1s subcomponent (Homo sapiens, UniProt P09871); experiment: Inhibition of human C1s
Chain of Complement C1s subcomponent (P09871 16-437 limits assumed): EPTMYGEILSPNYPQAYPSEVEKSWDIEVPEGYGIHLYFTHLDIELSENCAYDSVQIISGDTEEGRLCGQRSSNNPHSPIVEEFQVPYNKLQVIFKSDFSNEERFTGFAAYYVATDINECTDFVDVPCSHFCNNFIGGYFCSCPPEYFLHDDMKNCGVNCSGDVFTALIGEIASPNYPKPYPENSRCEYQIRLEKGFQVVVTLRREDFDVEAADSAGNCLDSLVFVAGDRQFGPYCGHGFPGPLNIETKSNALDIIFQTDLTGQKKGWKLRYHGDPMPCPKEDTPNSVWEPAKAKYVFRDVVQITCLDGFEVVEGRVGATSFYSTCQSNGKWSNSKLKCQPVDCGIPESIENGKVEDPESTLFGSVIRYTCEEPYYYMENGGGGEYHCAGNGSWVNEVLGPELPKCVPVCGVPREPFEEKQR
Chain of Complement C1s subcomponent (P09871 438-688 limits assumed): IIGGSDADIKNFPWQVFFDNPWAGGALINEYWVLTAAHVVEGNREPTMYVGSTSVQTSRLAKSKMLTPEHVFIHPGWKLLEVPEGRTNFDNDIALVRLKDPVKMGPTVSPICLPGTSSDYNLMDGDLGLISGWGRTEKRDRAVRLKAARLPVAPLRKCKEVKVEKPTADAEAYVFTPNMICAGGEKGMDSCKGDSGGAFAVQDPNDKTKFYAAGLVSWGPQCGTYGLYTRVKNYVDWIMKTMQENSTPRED

Kallikrein-1 = Kallikrein-1 (Homo sapiens, UniProt P06870); experiment: Inhibition of urinary kallikrein (unknown origin)
[11] = biological target: L-type Ca channel, benzothiazepine site (Rattus norvegicus, UniProt P22002+P27732+Q02485); experiment: Displacement of [3H]diltiazem from wistar rat Ca channel L-type benzothiazepine receptor at 10 uM; details: probe [3H]diltiazem; in short: as §1
[12] = Thermodynamic solubility of the compound in 0.9% saline; assay type: physicochemical; details: read-out: Therm_solubility
[13] = biological target: Cytochrome P450 2C19 (Homo sapiens) (UniProt P33261); experiment: Inhibition of human recombinant CYP2C19 expressed in Trichoplusia ni BTI-TN-5B1-4 cells preincubated for 15 mins measured after 30 mins by spectrofluorimetry
Plasma [14] = experiment: Anticoagulant activity in human plasma assessed as concentration required to activated partial thromboplastin time; assay type: functional; in short: as §2
Serine protease 1 = Serine protease 1 (Homo sapiens, UniProt P07477); experiment: Inhibition of human trypsin
[15] = biological target: Tissue-type plasminogen activator (Homo sapiens, UniProt P00750); experiment: Inhibition of human tPA
Chain of Tissue-type plasminogen activator (P00750 whole entry): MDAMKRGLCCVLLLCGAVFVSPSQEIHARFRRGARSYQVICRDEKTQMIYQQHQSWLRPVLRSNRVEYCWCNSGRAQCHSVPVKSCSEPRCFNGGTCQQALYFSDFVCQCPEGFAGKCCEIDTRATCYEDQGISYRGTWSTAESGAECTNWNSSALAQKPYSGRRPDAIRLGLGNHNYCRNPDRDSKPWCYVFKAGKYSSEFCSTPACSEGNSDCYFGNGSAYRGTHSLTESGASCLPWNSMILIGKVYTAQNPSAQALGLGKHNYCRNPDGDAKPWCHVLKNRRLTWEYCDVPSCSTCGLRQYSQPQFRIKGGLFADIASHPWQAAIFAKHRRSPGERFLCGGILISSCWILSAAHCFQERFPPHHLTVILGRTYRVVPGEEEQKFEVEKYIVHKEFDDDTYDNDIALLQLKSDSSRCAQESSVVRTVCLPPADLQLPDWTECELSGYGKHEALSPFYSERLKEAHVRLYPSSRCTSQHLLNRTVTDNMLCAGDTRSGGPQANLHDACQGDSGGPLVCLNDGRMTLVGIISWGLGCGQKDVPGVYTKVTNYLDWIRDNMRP

[16] = Metabolic stability in human liver microsomes assessed as degradation after 60 mins; assay type: ADME, Microsome; details: read-out: Drug degradation
hERG (KCNH2) = hERG (KCNH2) (Homo sapiens, UniProt Q12809); experiment: Displacement of [3H]astemizole from human ERG channel at 10 uM; details: probe [3H]astemizole; in short: as §1
Chain of hERG (KCNH2) (Q12809 whole entry): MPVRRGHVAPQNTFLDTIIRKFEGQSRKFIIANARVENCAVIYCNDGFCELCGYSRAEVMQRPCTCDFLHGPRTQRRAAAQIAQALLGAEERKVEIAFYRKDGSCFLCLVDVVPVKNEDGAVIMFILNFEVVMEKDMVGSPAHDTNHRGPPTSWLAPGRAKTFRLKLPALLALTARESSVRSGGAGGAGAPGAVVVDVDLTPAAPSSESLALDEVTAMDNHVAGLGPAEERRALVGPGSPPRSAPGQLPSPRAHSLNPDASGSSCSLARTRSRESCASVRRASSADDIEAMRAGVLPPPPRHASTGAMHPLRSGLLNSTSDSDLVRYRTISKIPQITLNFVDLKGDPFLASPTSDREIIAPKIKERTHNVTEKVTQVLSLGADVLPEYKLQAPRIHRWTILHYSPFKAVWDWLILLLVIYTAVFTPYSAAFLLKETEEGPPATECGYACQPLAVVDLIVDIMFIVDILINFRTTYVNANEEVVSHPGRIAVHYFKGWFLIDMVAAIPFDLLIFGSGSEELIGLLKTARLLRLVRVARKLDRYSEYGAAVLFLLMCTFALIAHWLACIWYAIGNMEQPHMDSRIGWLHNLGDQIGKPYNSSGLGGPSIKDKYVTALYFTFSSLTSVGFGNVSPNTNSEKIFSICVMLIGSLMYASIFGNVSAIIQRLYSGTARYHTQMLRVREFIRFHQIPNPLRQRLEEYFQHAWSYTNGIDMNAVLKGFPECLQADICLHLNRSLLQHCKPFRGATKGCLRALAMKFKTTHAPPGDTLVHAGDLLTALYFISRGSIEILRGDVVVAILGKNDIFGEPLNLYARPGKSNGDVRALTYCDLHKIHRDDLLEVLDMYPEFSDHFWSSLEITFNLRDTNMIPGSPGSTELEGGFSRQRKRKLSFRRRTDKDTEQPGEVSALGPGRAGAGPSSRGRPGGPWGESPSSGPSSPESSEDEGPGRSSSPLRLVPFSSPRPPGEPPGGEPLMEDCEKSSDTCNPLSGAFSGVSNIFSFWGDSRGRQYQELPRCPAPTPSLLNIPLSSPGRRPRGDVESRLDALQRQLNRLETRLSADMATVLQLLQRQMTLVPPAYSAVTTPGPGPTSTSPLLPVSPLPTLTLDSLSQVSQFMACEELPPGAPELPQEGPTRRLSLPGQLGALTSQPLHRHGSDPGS

Cytochrome P450 2C9 = Cytochrome P450 2C9 (Homo sapiens, UniProt P11712); experiment: Inhibition of human recombinant CYP2C9 expressed in Trichoplusia ni BTI-TN-5B1-4 cells preincubated for 15 mins measured after 45 mins by spectrofluorimetry; assay type: ADME, cell-based
Cytochrome P450 3A4 = Cytochrome P450 3A4 (Homo sapiens, UniProt P08684); experiment: Inhibition of human recombinant CYP3A4 expressed in Trichoplusia ni BTI-TN-5B1-4 cells preincubated for 15 mins measured after 30 mins by spectrofluorimetry; assay type: ADME, cell-based
Cytochrome P450 2D6 = Cytochrome P450 2D6 (Homo sapiens, UniProt P10635); experiment: Inhibition of human recombinant CYP2D6 expressed in Trichoplusia ni BTI-TN-5B1-4 cells preincubated for 15 mins measured after 45 mins by spectrofluorimetry; assay type: ADME, cell-based
[17] = biological target: L-type Ca channel, dihydropyridine site (Rattus norvegicus, UniProt P22002+P27732+Q02485); experiment: Displacement of [3H]nitrendipine from wistar rat Ca channel L-type dihydropyridine receptor at 10 uM; details: probe [3H]nitrendipine; in short: as §1

Chain of Plasma kallikrein (P03952 20-390 limits assumed): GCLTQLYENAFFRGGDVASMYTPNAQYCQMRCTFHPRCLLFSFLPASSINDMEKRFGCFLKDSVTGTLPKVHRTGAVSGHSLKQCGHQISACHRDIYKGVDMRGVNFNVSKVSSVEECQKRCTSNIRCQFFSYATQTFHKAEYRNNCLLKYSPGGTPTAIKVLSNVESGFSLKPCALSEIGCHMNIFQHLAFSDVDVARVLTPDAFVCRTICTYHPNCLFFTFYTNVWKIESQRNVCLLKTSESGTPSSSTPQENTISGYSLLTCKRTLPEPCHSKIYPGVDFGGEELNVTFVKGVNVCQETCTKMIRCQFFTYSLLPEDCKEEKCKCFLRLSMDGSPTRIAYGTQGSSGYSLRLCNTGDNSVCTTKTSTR
Chain of Plasma kallikrein (P03952 391-638 limits assumed): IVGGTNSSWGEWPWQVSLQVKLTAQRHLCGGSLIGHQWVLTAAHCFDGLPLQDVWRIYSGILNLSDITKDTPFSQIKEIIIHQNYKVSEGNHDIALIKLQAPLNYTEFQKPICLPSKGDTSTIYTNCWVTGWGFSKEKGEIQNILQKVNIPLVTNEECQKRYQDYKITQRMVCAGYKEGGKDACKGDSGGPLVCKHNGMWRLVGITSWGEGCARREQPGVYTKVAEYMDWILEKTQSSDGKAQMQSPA

N=C(N)c1ccc(CNC(=O)[C@@H]2Cc3ccc(cc3)NC(=O)CCN3CCN(CCC(=O)Nc4cccc(c4)C[C@@H](NS(=O)(=O)Cc4ccccc4)C(=O)N2)CC3)cc1
pKi (Plasma kallikrein): 6.62 | pKi (Prothrombin): 6.42 | pKi [1]: 5.42 | pKi (Coagulation factor X): 5.90 | pKi (Plasminogen): 8.40 | pKi (Trypsin): 9.22

C[C@H]1CN2CC(=O)Nc3ccc(cc3)C[C@@H](C(=O)NCc3ccc(C(=N)N)cc3)NC(=O)[C@H](NS(=O)(=O)Cc3ccccc3)Cc3ccc(cc3)CNC(=O)CN1C[C@@H]2C
pKi (Plasma kallikrein): 6.94 | pKi (Prothrombin): 5.53 | pKi [1]: 5.80 | pKi (Coagulation factor X): 5.49 | pKi (Plasminogen): 8.77 | pKi (Trypsin): 6.90

N=C(N)c1ccc(CNC(=O)[C@@H]2Cc3ccc(cc3)NC(=O)CCN3CCCN(CCC(=O)Nc4ccc(cc4)C[C@@H](NS(=O)(=O)Cc4ccccc4)C(=O)N2)CC3)cc1
pKi (Plasma kallikrein): 6.37 | pKi (Prothrombin): 4.95 | pKi [1]: 5.11 | pKi (Coagulation factor X): 5.07 | pKi (Plasminogen): 8.88 | pKi (Trypsin): 7.99

N=C(N)c1ccc(CNC(=O)[C@@H]2Cc3ccc(cc3)NC(=O)CN3CCN(CC3)CC(=O)NCc3ccc(cc3)C[C@@H](NS(=O)(=O)Cc3ccccc3)C(=O)N2)cc1
pKi (Plasma kallikrein): 6.73 | pKi (Prothrombin): 6.05 | pKi [1]: 5.41 | pKi (Coagulation factor X): 5.60 | pKi (Trypsin): 7.75

N=C(N)c1ccc(CNC(=O)[C@@H]2Cc3cccc(c3)NC(=O)CN3CCN(CC3)CC(=O)Nc3cccc(c3)C[C@@H](NS(=O)(=O)Cc3ccccc3)C(=O)N2)cc1
pKi (Plasma kallikrein): 8.49 | pKi (Prothrombin): 6.64 | pKi [1]: 7.41 | pKi (Coagulation factor X): 7.91 | pKi (Trypsin): 8.47

C[C@@H]1CN2CC(=O)Nc3ccc(cc3)C[C@@H](C(=O)NCc3ccc(C(=N)N)cc3)NC(=O)[C@H](NS(=O)(=O)Cc3ccccc3)Cc3ccc(cc3)NC(=O)CN1C[C@@H]2C
pKi (Plasma kallikrein): 6.30 | pKi (Prothrombin): 4.92 | pKi [1]: < 4.70 | pKi (Coagulation factor X): 4.85 | pKi (Plasminogen): 8.94 | pKi (Trypsin): 7.74

N=C(N)c1ccc(CNC(=O)[C@@H]2Cc3cccc(c3)NC(=O)CCN3CCN(CCC(=O)Nc4ccc(cc4)C[C@@H](NS(=O)(=O)Cc4ccccc4)C(=O)N2)CC3)cc1
pKi (Plasma kallikrein): 7.62 | pKi (Prothrombin): 5.49 | pKi [1]: 6.06 | pKi (Coagulation factor X): 6.63 | pKi (Plasminogen): 8.29 | pKi (Trypsin): 7.60

N=C(N)c1ccc(CNC(=O)[C@@H]2Cc3ccc(cc3)NC(=O)CN3CCN(CC3)CC(=O)Nc3ccc(cc3)C[C@@H](NS(=O)(=O)Cc3ccccc3)C(=O)N2)cc1.O=C(O)C(F)(F)F
pKi [2]: 5.05 | inhibition at 10 µM [3]: 13% | pKi [4]: < 4.30 | EC200 (Plasma [5]): >100 µM | pKi (Prothrombin): 4.86 | pIC50 [6]: < 5.00 | pKi (Coagulation factor IX): < 4.00 | fraction unbound [7]: 0.61 | pKi (Coagulation factor XII): < 4.00 | EC200 (Plasma [8]): >100 µM | pKi (Coagulation factor XI): 5.33 | inhibition (Rattus norvegicus): -8% | EC200 (Plasma [9]): 280 nM | pKi [10]: < 4.00 | pKi [1]: < 4.60 | pKi (Kallikrein-1): < 4.30 | inhibition at 10 µM [11]: 1% | solubility thermodynamic [12]: > 2000 µg/mL | pIC50 [13]: < 4.00 | pKi (Coagulation factor X): < 5.00 | EC200 (Plasma [14]): >100 µM | pKi (Serine protease 1): 7.36 | pKi [15]: < 4.00 | metabolised at 1 h [16]: 0% | inhibition at 10 µM (hERG (KCNH2)): 7% | pIC50 (Cytochrome P450 2C9): < 4.00 | pIC50 (Cytochrome P450 3A4): < 4.66 | pIC50 (Cytochrome P450 2D6): < 4.40 | inhibition at 10 µM [17]: -2% | pKi (Trypsin): 7.20

N=C(N)c1ccc(CNC(=O)[C@@H]2Cc3ccc(cc3)NC(=O)CN3CCN(CC3)CC(=O)Nc3cccc(c3)C[C@@H](NS(=O)(=O)Cc3ccccc3)C(=O)N2)cc1
pKi (Plasma kallikrein): 6.93 | pKi (Prothrombin): 6.22 | pKi [1]: 6.38 | pKi (Coagulation factor X): 6.38 | pKi (Trypsin): 8.11

N=C(N)c1ccc(CNC(=O)[C@@H]2Cc3ccc(cc3)NC(=O)CN3CCCN(CC3)CC(=O)NCc3ccc(cc3)C[C@@H](NS(=O)(=O)Cc3ccccc3)C(=O)N2)cc1
pKi (Plasma kallikrein): 6.36 | pKi (Prothrombin): 5.23 | pKi [1]: < 5.00 | pKi (Coagulation factor X): 5.05 | pKi (Plasminogen): 9.12 | pKi (Trypsin): 7.38

N=C(N)c1ccc(CNC(=O)[C@@H]2Cc3cccc(c3)NC(=O)CN3CCN(CC3)CC(=O)Nc3ccc(cc3)C[C@@H](NS(=O)(=O)Cc3ccccc3)C(=O)N2)cc1
pKi (Plasma kallikrein): 7.89 | pKi (Prothrombin): 5.10 | pKi [1]: 5.39 | pKi (Coagulation factor X): 5.74 | pKi (Trypsin): 7.71

N=C(N)c1ccc(CNC(=O)[C@@H]2Cc3ccc(cc3)NC(=O)CN3CCCN(CC3)CC(=O)Nc3ccc(cc3)C[C@@H](NS(=O)(=O)Cc3ccccc3)C(=O)N2)cc1
pKi (Plasma kallikrein): 6.41 | pKi (Prothrombin): 4.85 | pKi [1]: < 5.00 | pKi (Coagulation factor X): 5.13 | pKi (Plasminogen): 9.24 | pKi (Trypsin): 8.52

C[C@H]1CN2CC(=O)Nc3ccc(cc3)C[C@@H](NS(=O)(=O)Cc3ccccc3)C(=O)N[C@H](C(=O)NCc3ccc(C(=N)N)cc3)Cc3ccc(cc3)NC(=O)CN1C[C@@H]2C
pKi (Plasma kallikrein): 6.62 | pKi (Prothrombin): 5.07 | pKi [1]: 5.32 | pKi (Coagulation factor X): 5.43 | pKi (Plasminogen): 8.79 | pKi (Trypsin): 7.26
